From ChEMBL document CHEMBL4665872, “Rational design of cell-permeable cyclic peptides containing a d-Pro-l-Pro motif” (Bioorg Med Chem, 2020)
Activity calls are given as the source filed them. The rule behind the calls is not given here.

Assays:
[1] = target: T1, Growth factor receptor-bound protein 2 (Homo sapiens, UniProt P62993); assay: Binding affinity to Grb2-SH2 domain (unknown origin) expressed in Escherichia coli […] after 1 hr by fluorescence polarization assay; conditions: in the assay text read “after 2 hrs” for “after 1 hr”
How it was run: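 GST-Grb2 SH2 domain expressed in E. coli BL21(DE3), glutathione-Sepharose purified. […] IC50 from four-parameter logistic fit of FP versus peptide concentration, three sets of experiments.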

[2] = target: Mitogen-activated protein kinase; ERK1/ERK2 (Homo sapiens) (UniProt P27361+P28482); assay: Inhibition of ERK1/2 phosphorylation in EGF-stimulated human MDA-MB-468 cells incubated for 2 hrs followed by 10 mins EGF stimulation by Western blotting analysis
How it was run: (§1)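 MDA-MB-468 cells grown to ~80% confluence, serum-starved 20 h, then given peptide at the indicated concentrations in serum-free medium for 2 h. EGF (50 ng/mL final) added for 10 min. Lysis in RIPA with protease/phosphatase inhibitors and 5 mM EDTA; ~20 μg protein run on 10% SDS-PAGE. Blots probed for phospho- and total MEK and ERK1/2, GAPDH loading control.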

MDA-MB-468 = assay: Effect on intracellular MEK expression in EGF-stimulated human MDA-MB-468 cells incubated for 2 hrs followed by 10 mins EGF stimulation by Western blotting analysis; assay type: functional, cell-based; how it was run: as §1
[3] = Drug uptake in human HeLa cells assessed as cytosolic entry efficiency measured as fluorescence at 5 uM incubated for 2 hrs by flow cytometry relative to CPP9 (100%); assay type: ADME, cell-based
How it was run: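 HeLa cells seeded 24 h earlier, given 5 μM naphthofluorescein-labelled peptide in DMEM with 1% or 10% FBS, 37 °C, 2 h. Cells DPBS-washed, trypsinized, flow cytometry with 633-nm excitation, APC channel, 10,000 live-cell events gated. Signal read as cytosolic entry because NF is non-fluorescent in acidic compartments; mean ± SD of three independent experiments, relative to CPP9 (100%).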

[4] = target: Dual specificity mitogen-activated protein kinase kinase; MEK1/2 (Homo sapiens) (UniProt P36507+Q02750); assay: Inhibition of MEK phosphorylation in EGF-stimulated human MDA-MB-468 cells incubated for 2 hrs followed by 10 mins EGF stimulation by Western blotting analysis; how it was run: as §1
[5] = Metabolic stability of the compound in human MDA-MB-468 cells assessed as protein-tyrosine phosphatase-mediated endogenous dephosphorylation incubated for 2 hrs; assay type: ADME, cell-based; conditions: mda-mb-468, 2 h
[6] = target: T1, Growth factor receptor-bound protein 2; assay: Binding affinity to Grb2-SH2 domain (unknown origin) expressed in Escherichia coli […] after 2 hrs by fluorescence polarization assay

Sequence of Dual specificity mitogen-activated protein kinase kinase; MEK1/2 (Homo sapiens) (P36507 whole entry, looked up): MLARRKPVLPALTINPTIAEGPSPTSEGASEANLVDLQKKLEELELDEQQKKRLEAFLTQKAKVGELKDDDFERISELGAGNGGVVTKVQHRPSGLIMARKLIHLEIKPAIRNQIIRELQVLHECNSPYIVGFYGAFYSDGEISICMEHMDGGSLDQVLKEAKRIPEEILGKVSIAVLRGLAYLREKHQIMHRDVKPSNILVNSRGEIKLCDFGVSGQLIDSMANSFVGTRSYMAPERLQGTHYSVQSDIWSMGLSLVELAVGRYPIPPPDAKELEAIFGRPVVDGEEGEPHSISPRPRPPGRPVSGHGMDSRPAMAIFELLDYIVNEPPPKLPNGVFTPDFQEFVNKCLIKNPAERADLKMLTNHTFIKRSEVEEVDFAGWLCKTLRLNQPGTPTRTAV
Sequence of Dual specificity mitogen-activated protein kinase kinase; MEK1/2 (Homo sapiens) (Q02750 whole entry, looked up): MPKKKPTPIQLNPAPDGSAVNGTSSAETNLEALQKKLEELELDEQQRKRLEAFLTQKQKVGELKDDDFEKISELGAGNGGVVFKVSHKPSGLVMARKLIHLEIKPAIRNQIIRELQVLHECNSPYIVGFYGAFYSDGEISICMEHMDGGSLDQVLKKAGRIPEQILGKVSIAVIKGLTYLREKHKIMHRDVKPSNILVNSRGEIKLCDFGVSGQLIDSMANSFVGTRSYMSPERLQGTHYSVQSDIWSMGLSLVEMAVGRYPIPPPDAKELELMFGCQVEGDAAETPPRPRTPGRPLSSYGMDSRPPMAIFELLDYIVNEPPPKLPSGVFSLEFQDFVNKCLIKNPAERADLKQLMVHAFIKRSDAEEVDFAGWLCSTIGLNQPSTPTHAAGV
T1 sequence (P62993 whole entry, the tested form may be a part): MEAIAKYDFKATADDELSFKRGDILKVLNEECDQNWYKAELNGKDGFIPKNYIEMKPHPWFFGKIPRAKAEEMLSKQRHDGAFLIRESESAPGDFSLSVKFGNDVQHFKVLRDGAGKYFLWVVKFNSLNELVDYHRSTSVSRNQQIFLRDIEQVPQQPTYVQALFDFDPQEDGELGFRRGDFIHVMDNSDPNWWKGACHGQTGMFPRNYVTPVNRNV
Sequence of Mitogen-activated protein kinase; ERK1/ERK2 (Homo sapiens) (P27361 whole entry, looked up): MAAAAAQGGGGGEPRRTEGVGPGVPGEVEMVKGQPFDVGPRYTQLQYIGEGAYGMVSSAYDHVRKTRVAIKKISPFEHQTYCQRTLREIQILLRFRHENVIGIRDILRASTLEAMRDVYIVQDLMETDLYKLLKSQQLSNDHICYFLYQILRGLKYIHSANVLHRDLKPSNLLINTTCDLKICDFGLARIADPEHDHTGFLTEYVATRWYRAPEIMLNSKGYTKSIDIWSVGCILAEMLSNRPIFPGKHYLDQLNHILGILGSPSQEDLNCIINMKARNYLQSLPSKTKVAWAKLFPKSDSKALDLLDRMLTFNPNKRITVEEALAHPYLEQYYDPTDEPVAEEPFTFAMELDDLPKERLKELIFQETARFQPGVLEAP
Sequence of Mitogen-activated protein kinase; ERK1/ERK2 (Homo sapiens) (P28482 whole entry, looked up): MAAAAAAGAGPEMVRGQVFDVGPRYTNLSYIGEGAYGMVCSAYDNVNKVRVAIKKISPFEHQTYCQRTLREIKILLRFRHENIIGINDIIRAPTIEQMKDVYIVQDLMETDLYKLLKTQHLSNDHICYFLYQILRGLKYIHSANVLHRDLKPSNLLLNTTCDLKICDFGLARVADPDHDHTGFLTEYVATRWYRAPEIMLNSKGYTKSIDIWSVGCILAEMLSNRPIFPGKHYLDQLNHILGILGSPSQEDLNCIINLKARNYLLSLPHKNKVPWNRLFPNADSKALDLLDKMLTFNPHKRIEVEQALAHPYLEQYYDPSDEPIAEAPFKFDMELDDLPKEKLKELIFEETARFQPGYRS

Row | Compound | IC50 [1] [µM] | inhibition [2] | Activity (MDA-MB-468) | RFU [3] [%] | inhibition [4] | Stabilty [5] | IC50 [6] [µM]
1 | CC(C)[C@@H]1NC(=O)[C@H](Cc2ccc(OP(=O)(O)O)cc2)NC(=O)[C@H](CCCNC(=N)N)NC(=O)[C@H](CCCNC(=N)N)NC(=O)[C@@H]2CCCN2C(=O)[C@H]2CCCN2C(=O)[C@@H](CCCNC(=N)N)NC(=O)[C@H](Cc2ccc3ccccc3c2)NC(=O)[C@H](Cc2ccccc2)NC(=O)[C@H](CC(=O)NCCOCCOCC(=O)N[C@@H](CCCCNC(=O)c2ccc3c(c2)C(=O)OC32c3ccc4cc(O)ccc4c3Oc3c2ccc2cc(O)ccc32)C(N)=O)NC1=O | 0.4 | inactive | inactive | 49 | Active | Unstable | 
2 | CC(C)[C@@H]1NC(=O)[C@H](Cc2ccc(OP(=O)(O)O)cc2)NC(=O)[C@H](CCCNC(=N)N)NC(=O)[C@H](CCCNC(=N)N)NC(=O)[C@@H]2CCCN2C(=O)[C@H]2CCCN2C(=O)[C@@H](C)NC(=O)[C@H](C)NC(=O)[C@H](Cc2ccccc2)NC(=O)[C@H](CC(=O)NCCOCCOCC(=O)N[C@@H](CCCCNC(=O)c2ccc3c(c2)C(=O)OC32c3ccc4cc(O)ccc4c3Oc3c2ccc2cc(O)ccc32)C(N)=O)NC1=O |  |  |  | 2 | inactive |  | 0.1
3 | CC(C)[C@@H]1NC(=O)[C@H](Cc2ccc(O)cc2)NC(=O)[C@H](CCCNC(=N)N)NC(=O)[C@H](CCCNC(=N)N)NC(=O)[C@@H]2CCCN2C(=O)[C@H]2CCCN2C(=O)[C@@H](CCCNC(=N)N)NC(=O)[C@H](Cc2ccc3ccccc3c2)NC(=O)[C@H](Cc2ccccc2)NC(=O)[C@H](CC(=O)NCCOCCOCC(=O)N[C@@H](CCCCNC(=O)c2ccc3c(c2)C(=O)OC32c3ccc4cc(O)ccc4c3Oc3c2ccc2cc(O)ccc32)C(N)=O)NC1=O |  |  |  | 34 | inactive |  | > 10
